The values below come from ChEMBL document CHEMBL4811272, “A new sulfated triterpene glycoside from the sea cucumber Colochirus quadrangularis, and evaluation of its antifungal, antitumor and immunomodulatory activities” (Bioorg Med Chem, 2021).

By MIC80 is commonly meant the lowest concentration that inhibits either 80% of growth or 80% of the strains tested, depending on the study. A higher MIC80 goes with weaker potency. As a reminder, the IC50 is the concentration needed to halve the response being measured. As a reminder, the T/C is the ratio of treated to control.

Experiment [1] has as its system Mus musculus. Description: Immunomodulatory activity in cyclophosphamide-immunosuppressed KM mouse assessed as improved in phagocytosis function in at 50 to 500 mg/kg, IG once daily measured after 14 days. The format is functional, organism-based. Conditions: dose 50-500 mg/kg, time 14.0 day. Summed up:
(§1)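 KM mice dosed intragastrically once daily for 14 days at 5, 50 or 500 mg/kg; vehicle 0.5% CMC-Na. CTX 50 mg/kg i.p. on days 7, 9 and 11. 1 h after the last dose, 25% Indian ink given i.v. at 0.1 mL/10 g. Blood (20 µL) taken at 2 and 10 min, lysed in 2 mL water, OD 680 nm read. K and α calculated with body, liver and spleen weights. n = 8.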

The test system of experiment [2] is Bel-7402. Description: Antitumor activity against human Bel-7402 cells implanted in BALB/c-nu mouse assessed as tumor growth inhibition at 50 mg/kg, IG administered everyday for 7 days relative to control. The format is functional. Conditions: Bel-7402, po, 168 h, time 7 day, read-out: TGI.
A further experiment relates to Candida albicans. The experiment in a line: Antifungal activity against Candida albicans ATCC 76615 by microplate reader assay. In kind it is functional. Conditions: ATTCC76615. Summed up: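 Broth microdilution read by optical density at 630 nm. MIC80 is the first well with about 80% less growth than the drug-free well. Each concentration was run in three replicate wells, and values are means of three independent experiments.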

The subject of a further experiment is HL-60. The experiment in a line: Cytotoxicity against human HL-60 cells assessed as reduction in cell viability by sulforhodamine B assay. In kind it is functional, cell-based. In outline: (§2)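 Cells were kept in RPMI-1640 with 10% FBS, 2 mM L-glutamine, 50 μM β-mercaptoethanol and penicillin/streptomycin, at 37 °C in 5% CO2. SRB assay used 100, 10, 1, 0.1 and 0.01 μM, each in triplicate. Percent inhibition was calculated against solvent control OD. IC50 came from Logit curve fitting and is the mean of three independent experiments.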

Experiment [3] concerns HCT-116. Description: Induction of apoptosis in human HCT-116 cells assessed as increase in early apoptotic cells measured upto 2 times of IC50 concentration by annexin V staining based flow cytometry analysis. The format is functional, cell-based. Summed up:
(§3)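 HCT-116 cells treated with vehicle or three compound concentrations, collected, and stained with Annexin V-FITC and propidium iodide in the dark at 4 °C. Flow cytometry quadrants: Q4 live, Q3 early apoptotic, Q2 late apoptotic, Q1 necrotic. n = 3; ANOVA vs vehicle.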

Experiment [4] can be described thus: Inhibition of angiogenesis in human HMEC-1 cells assessed as tube formation by matrigel-based assay. In kind it is functional, cell-based. Summed up: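 HMEC-1 cells seeded onto solidified Matrigel and exposed to compound, then cultured. Total tube length measured and used to calculate IC50. Three independent experiments.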
Experiment [5] concerns H22. The experiment in a line: Antitumor activity against mouse H22 cells implanted in KM mouse assessed as tumor growth inhibition at 50 mg/kg, IG administered everyday for 7 days relative to control. The format is functional. The conditions noted are these: H22, po, 168 h, time 7 day, read-out: TGI. Summed up: (§4)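 S-180 or H22 cells, about 2.5 × 10⁶ per mouse, injected s.c. in the right axilla of wild-type KM mice. Randomized after 24 h and dosed intragastrically for 7 days; sacrificed 24 h after the last dose. TGI = (W_C − W_T)/W_C × 100% from average tumor weight. n = 8; one-way ANOVA vs vehicle.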

The test system of experiment [6] is Mus musculus. Description: Immunomodulatory activity in cyclophosphamide-immunosuppressed KM mouse assessed as increase in carbon particle clearance index in at 50 to 500 mg/kg, IG once daily measured after 14 days. In kind it is functional, organism-based. The conditions noted are these: dose 50-500 mg/kg, time 14.0 day. In outline: as §1
In experiment [7] the test system is H22. Description: Antitumor activity against mouse H22 cells implanted in KM mouse assessed as tumor growth inhibition at 0.5 mg/kg, IG administered everyday for 7 days relative to control. The format is functional. Conditions: H22, po, 168 h, time 7 day, read-out: TGI. Summed up: as §4
The test system of experiment [8] is CCRF S-180. Description: Antitumor activity against mouse S-180 cells implanted in KM mouse assessed as tumor growth inhibition at 50 mg/kg, IG administered everyday for 7 days relative to control. In kind it is functional. Conditions: CCRF S-180, po, 168 h, time 7 day, read-out: TGI. In outline: as §4
In experiment [9] the test system is Bel-7402. The experiment in a line: Antitumor activity against human Bel-7402 cells implanted in BALB/c-nu mouse assessed as tumor growth inhibition at 5 mg/kg, IG administered everyday for 7 days relative to control. The format is functional. The conditions noted are these: Bel-7402, po, 168 h, time 7 day, read-out: TGI.
Experiment [10] deals with HCT-116. Description: Induction of apoptosis in human HCT-116 cells assessed as increase in necrotic cells measured upto 2 times of IC50 concentration by annexin V staining based flow cytometry analysis. In kind it is functional, cell-based. Summed up:
as §3
For orientation: Flow cytometry measures light scatter and fluorescence of single cells or particles in a stream.

Experiment [11] concerns Bel-7402. Description: Antitumor activity against human Bel-7402 cells implanted in BALB/c-nu mouse assessed as T/C ratio at 100 mg/kg, IG administered everyday for 7 days relative to control. In kind it is functional. The conditions noted are these: time 7 day.
Experiment [12] deals with CCRF S-180. The experiment in a line: Antitumor activity against mouse S-180 cells implanted in KM mouse assessed as tumor growth inhibition at 0.5 mg/kg, IG administered everyday for 7 days relative to control. The format is functional. Conditions: CCRF S-180, po, 168 h, time 7 day, read-out: TGI. Summed up: as §4
Another experiment has as its system HMEC-1. The experiment in a line: Antimigratory activity against human HMEC-1 cells assessed as inhibition of cell migration by transwell assay. In kind it is functional, cell-based. Summed up:
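HMEC-1 endothelial cells seeded and exposed to compound. Proliferation read by SRB and migration by Transwell. IC50 calculated from three independent experiments.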

A further experiment deals with SPC-A4. The experiment in a line: Cytotoxicity against human SPC-A4 cells assessed as reduction in cell viability by sulforhodamine B assay. The format is functional, cell-based. In outline: as §2
In general terms: In SRB staining, fixed cells bind dye roughly in proportion to their protein.

The next experiment has as its system A549. The experiment in a line: Cytotoxicity against human A549 cells assessed as reduction in cell viability by sulforhodamine B assay. In kind it is functional, cell-based. Summed up:
as §2

The source made the active and inactive calls. No cut-off for these calls is given here.

On to `C=C(C)CCC[C@]1(C)OC(=O)[C@]23CC[C@@H]4C(=CCC5C(C)(C)[C@@H](O[C@@H]6OC[C@@H](OS(=O)(=O)[O-])[C@H](O)[C@H]6O[C@@H]6O[C@H](C)[C@@H](O[C@@H]7OC[C@@H](O)[C@H](O[C@@H]8O[C@H](CO)[C@@H](O)[C@H](OC)[C@H]8O)[C@H]7O)[C@H](O)[C@H]6O)CC[C@@]54C)[C@]2(C)C[C@H](OC(C)=O)[C@@H]31.[Na+]` (some centres not stated), for which the outcome in the experiment with Mus musculus [1], in the experiment with HCT-116 [3], with Mus musculus [6] and in the experiment on HCT-116 [10] was Active. Further, the inhibition in vivo at 50 mg/kg in the experiment with Bel-7402 [2] is 58.2%; with H22 [5] it was 43.3%; in the experiment with CCRF S-180 [8], 55.5%. Besides, the MIC80 in the experiment on Candida albicans came out at 4 µg/mL. Besides, the IC50 in the experiment with HL-60 came out at 600 nM; in experiment [4] it was 60 nM; in the experiment on HMEC-1 it was 50 nM; in the experiment on SPC-A4, 1500 nM; with A549, 1270 nM. Further, the inhibition in vivo at 0.5 mg/kg with H22 [7] was determined as 22.1%; in the experiment on CCRF S-180 [12], 21.6%. For the same compound, in the experiment with Bel-7402 [9], the inhibition in vivo at 5 mg/kg was determined as 50.1%. Besides, the T/C in the experiment with Bel-7402 [11] is listed as 20%.
